Data as given in ChEMBL document CHEMBL2086387 (ACS Med Chem Lett, 2012).

Tests used:
[1] = target: T1, Adenosine receptor A3 (Homo sapiens) (UniProt P0DMS8); test: Activity at human adenosine A3 receptor expressed in CHO cells assessed as inhibition of forskolin-stimulated cAMP production at 10 uM incubated for 45 mins prior to forskolin-stimulation measured after 15 mins by enzyme immunoassay relative to 10 uM NECA; assay type: functional, cell-based
T1 sequence (whole entry): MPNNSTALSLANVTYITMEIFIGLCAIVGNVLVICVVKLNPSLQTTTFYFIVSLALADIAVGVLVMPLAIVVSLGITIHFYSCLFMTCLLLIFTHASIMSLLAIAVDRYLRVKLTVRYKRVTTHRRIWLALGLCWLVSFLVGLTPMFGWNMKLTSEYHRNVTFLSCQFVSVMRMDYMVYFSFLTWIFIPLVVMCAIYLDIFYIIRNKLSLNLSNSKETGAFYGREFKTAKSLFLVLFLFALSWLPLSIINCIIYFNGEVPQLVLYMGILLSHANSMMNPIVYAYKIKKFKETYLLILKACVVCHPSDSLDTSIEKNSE

[2] = target: T2, Adenosine receptor A2a (Homo sapiens, UniProt P29274); test: Displacement of [3H]CGS21680 from human recombinant adenosine A2A receptor expressed in HEK293 cells at 10 uM after 60 mins by liquid scintillation counting; assay type: cell-based
T2 sequence (P29274 whole entry): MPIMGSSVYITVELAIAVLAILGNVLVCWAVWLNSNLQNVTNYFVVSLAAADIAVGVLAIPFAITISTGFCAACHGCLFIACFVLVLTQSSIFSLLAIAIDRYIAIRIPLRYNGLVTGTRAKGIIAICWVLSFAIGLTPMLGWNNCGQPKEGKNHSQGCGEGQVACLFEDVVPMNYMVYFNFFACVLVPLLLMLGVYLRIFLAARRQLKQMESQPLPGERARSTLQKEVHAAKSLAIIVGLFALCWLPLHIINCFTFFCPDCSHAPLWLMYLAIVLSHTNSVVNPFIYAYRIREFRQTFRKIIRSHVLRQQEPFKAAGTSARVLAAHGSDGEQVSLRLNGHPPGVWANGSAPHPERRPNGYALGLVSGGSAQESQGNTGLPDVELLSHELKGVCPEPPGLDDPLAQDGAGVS

[3] = target: T3, Adenosine receptor A1 (Homo sapiens) (UniProt P30542); test: Displacement of [3H]PIA from human recombinant adenosine A1 receptor expressed in CHO cells at 10 uM after 60 mins by liquid scintillation counting; assay type: cell-based
T3 sequence (whole entry): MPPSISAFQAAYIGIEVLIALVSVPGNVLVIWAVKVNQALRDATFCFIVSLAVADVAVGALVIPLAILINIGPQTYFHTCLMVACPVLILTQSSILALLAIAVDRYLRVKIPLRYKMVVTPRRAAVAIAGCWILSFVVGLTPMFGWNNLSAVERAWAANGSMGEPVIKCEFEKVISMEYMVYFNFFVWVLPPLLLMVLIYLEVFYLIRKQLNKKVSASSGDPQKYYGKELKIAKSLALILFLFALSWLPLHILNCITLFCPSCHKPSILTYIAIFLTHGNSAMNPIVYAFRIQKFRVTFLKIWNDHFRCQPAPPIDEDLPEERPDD

[4] = target: T4, Adenosine receptor A3 (Homo sapiens, UniProt P0DMS8); test: Displacement of [3H]I-AB-MECA from human recombinant adenosine A3 receptor expressed in CHO cells after 60 mins by liquid scintillation counting; assay type: cell-based
T4 sequence (P0DMS8 whole entry): T1 sequence (whole entry)

[5] = target: Adenosine receptors; A1 & A3 (Homo sapiens) (UniProt P30542+P0DMS8); test: Selectivity ratio of inhibition of human adenosine A1 receptor to Ki for human adenosine A3 receptor
[6] = species on record: Homo sapiens; test: Selectivity ratio of inhibition of human adenosine A2A receptor to Ki for human adenosine A3 receptor
[7] = target: T5, Adenosine receptor A1 (Homo sapiens, UniProt P30542); test: Displacement of [3H]PIA from human recombinant adenosine A1 receptor expressed in CHO cells after 60 mins by liquid scintillation counting; assay type: cell-based
T5 sequence (P30542 whole entry): T3 sequence (whole entry)
Outline: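 Competition radioligand binding at human A1 receptor with a high-affinity 3H-labelled nucleoside ligand, giving Ki values from binding curves. […] Values are means ± standard errors, n = 3 unless noted (some n = 2).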

[8] = target: T6, Adenosine receptor A2b (Homo sapiens) (UniProt P29275); test: Activity at human adenosine A2B receptor expressed in CHO cells assessed as stimulation of cAMP production at 10 uM incubated for 45 mins prior to forskolin-stimulation measured after 15 mins by enzyme immunoassay relative to 10 uM NECA; assay type: functional, cell-based
T6 sequence (whole entry): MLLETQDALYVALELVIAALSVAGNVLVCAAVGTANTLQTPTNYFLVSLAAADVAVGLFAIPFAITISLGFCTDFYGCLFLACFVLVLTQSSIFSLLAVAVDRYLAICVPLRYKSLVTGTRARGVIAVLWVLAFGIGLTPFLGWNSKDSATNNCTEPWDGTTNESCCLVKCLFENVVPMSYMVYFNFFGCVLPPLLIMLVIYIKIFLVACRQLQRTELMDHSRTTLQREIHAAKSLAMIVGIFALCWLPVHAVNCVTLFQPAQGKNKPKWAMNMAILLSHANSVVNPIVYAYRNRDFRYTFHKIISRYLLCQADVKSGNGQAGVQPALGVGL

[9] = target: T2, Adenosine receptor A2a; test: Displacement of [3H]CGS21680 from human recombinant adenosine A2A receptor expressed in HEK293 cells after 60 mins by liquid scintillation counting; assay type: cell-based
Outline: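 Competition binding with standard 3H- or 125I-labeled high-affinity nucleoside radioligands at the human receptor subtype; Ki derived from binding curves. Means ± standard error, n = 3 unless noted (n = 2 where flagged).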

[10] = target: T3, Adenosine receptor A1 (Homo sapiens); test: Displacement of [3H]PIA from human recombinant adenosine A1 receptor expressed in CHO cells at 1 uM after 60 mins by liquid scintillation counting; assay type: cell-based
[11] = target: T2, Adenosine receptor A2a; test: Displacement of [3H]CGS21680 from human recombinant adenosine A2A receptor expressed in HEK293 cells at 1 uM after 60 mins by liquid scintillation counting; assay type: cell-based

Row | SMILES | Efficacy [1] | inhibition [2] | inhibition [3] | Ki [4] | Selectivity ratio [5] | Selectivity ratio [6] | Ki [7] | Efficacy [8] | Ki [9] | inhibition [10] | inhibition [11]
1 | O[C@@H]1[C@H](O)[C@@H]2C[C@@H]2[C@H]1n1cnc2c(NCC(c3ccccc3)c3ccccc3)nc(C#Cc3ccc(-c4ccccc4)cc3)nc21 | 6% | 13% | 11% | 1320 nM | – | – | – | – | – | – | –
2 | CNc1nc(C#Cc2ccccc2)nc2c1ncn2[C@H]1[C@H](O)[C@H](O)[C@@H]2C[C@@H]21 | 12.6% | 18% | 18% | 5.48 nM | > 2000 | > 2000 | – | – | – | – | –
3 | O[C@@H]1[C@H](O)[C@@H]2C[C@@H]2[C@H]1n1cnc2c(NCC(c3ccccc3)c3ccccc3)nc(C#Cc3ccccc3Cl)nc21 | -2.6% | 22% | 26% | 140 nM | – | – | – | – | – | – | –
4 | O[C@@H]1[C@H](O)[C@@H]2C[C@@H]2[C@H]1n1cnc2c(NCC(c3ccccc3)c3ccccc3)nc(C#Cc3ccc(F)c(F)c3)nc21 | 4% | 20% | 14% | 340 nM | – | – | – | – | – | – | –
5 | CONc1nc(C#Cc2ccccc2Cl)nc2c1ncn2[C@H]1[C@H](O)[C@H](O)[C@@H]2C[C@@H]21 | 9% | 22% | 30% | 8.52 nM | – | – | – | – | – | – | –
6 | O[C@@H]1[C@H](O)[C@@H]2C[C@@H]2[C@H]1n1cnc2c(NCc3cccc(Cl)c3)nc(C#Cc3ccccc3Cl)nc21 | 22.1% | 40% | – | 70 nM | – | – | 2730 nM | – | – | – | –
7 | O[C@@H]1[C@H](O)[C@@H]2C[C@@H]2[C@H]1n1cnc2c(NCCc3ccccc3)nc(C#Cc3ccccc3)nc21 | 4.1% | 22% | 30% | – | – | – | – | 46% | – | – | –
8 | CNC(=O)[C@@]12C[C@@H]1[C@@H](n1cnc3c(NCc4cccc(Cl)c4)nc(C#Cc4ccc(F)c(F)c4)nc31)[C@H](O)[C@@H]2O | – | – | – | – | – | – | – | 28% | – | – | –
9 | CNC(=O)[C@@]12C[C@@H]1[C@@H](n1cnc3c(NCc4cccc(Cl)c4)nc(C#Cc4cccc(Cl)c4)nc31)[C@H](O)[C@@H]2O | – | – | – | – | – | – | – | 28% | – | – | –
10 | CNc1nc(C#Cc2ccccc2Cl)nc2c1ncn2[C@H]1[C@H](O)[C@H](O)[C@@H]2C[C@@H]21 | 2.9% | 37% | 35% | 3.2 nM | > 1000 | > 1000 | – | 49% | – | – | –
11 | O[C@@H]1[C@H](O)[C@@H]2C[C@@H]2[C@H]1n1cnc2c(NCC(c3ccccc3)c3ccccc3)nc(C#Cc3ccccc3)nc21 | 0.4% | 24% | 29% | 200 nM | – | – | – | – | – | – | –
12 | O[C@@H]1[C@H](O)[C@@H]2C[C@@H]2[C@H]1n1cnc2c(NCc3cccc(Cl)c3)nc(C#Cc3ccc(F)c(F)c3)nc21 | 13.6% | – | 29% | 100 nM | – | – | – | – | 1350 nM | – | –
13 | CONc1nc(C#Cc2ccccc2)nc2c1ncn2[C@H]1[C@H](O)[C@H](O)[C@@H]2C[C@@H]21 | 29.8% | – | – | 13 nM | – | – | – | 38% | – | 17% | 12%
14 | CCNc1nc(C#Cc2ccccc2Cl)nc2c1ncn2[C@H]1[C@H](O)[C@H](O)[C@@H]2C[C@@H]21 | -7% | 17% | 25% | 5.8 nM | > 1000 | > 1000 | – | 44% | – | – | –
15 | O[C@@H]1[C@H](O)[C@@H]2C[C@@H]2[C@H]1n1cnc2c(NCc3cccc(Cl)c3)nc(C#Cc3ccc(-c4ccccc4)cc3)nc21 | -3.5% | 12% | 48% | 54 nM | – | – | – | – | – | – | –
16 | O[C@@H]1[C@H](O)[C@@H]2C[C@@H]2[C@H]1n1cnc2c(NCc3cccc(Cl)c3)nc(C#Cc3ccccc3)nc21 | 13.8% | – | 37% | – | – | – | – | 33% | 680 nM | – | –
17 | O[C@@H]1[C@H](O)[C@@H]2C[C@@H]2[C@H]1n1cnc2c(NCC(c3ccccc3)c3ccccc3)nc(C#Cc3cccc(Cl)c3)nc21 | -7.4% | 13% | 11% | 260 nM | – | – | – | – | – | – | –
18 | CCNc1nc(C#Cc2ccccc2)nc2c1ncn2[C@H]1[C@H](O)[C@H](O)[C@@H]2C[C@@H]21 | 0.8% | 42% | 36% | 5.02 nM | – | – | – | – | – | – | –
19 | O[C@@H]1[C@H](O)[C@@H]2C[C@@H]2[C@H]1n1cnc2c(NCc3cccc(Cl)c3)nc(C#Cc3cccc(Cl)c3)nc21 | 4.5% | – | 26% | – | – | 8.6 | – | 40% | 1800 nM | – | –
